HKDC1 inhibitor = blocks human hexokinase HKDC1 activity. Q2TB90. recombinant HKDC1, G6PDH/diaphorase resazurin coupled fluorescence. inhibition, % at 20 µM. 340,000 compounds, 0.16% hits. AID 493160;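 active = inhibition above about 35% when tested at 20 µM, limit read from the data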;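 note: plate controls were DMSO wells with enzyme for no effect and DMSO wells lacking enzyme for full effect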
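test system = in-house recombinant HK5 (HKDC1) enzyme | amount = HKDC1 at 5 µg/mL | control set = DMSO-enzyme wells negative, buffer-substituted wells positive | compound = one dose of 20 µM, 1% DMSO | schedule = reaction time 90 min, room temperature, protected from light | technique = resorufin fluorescence at 613 nm | reagent = glucose with 1 mM ATP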
APOBEC3G inh = blocks human APOBEC3G single-stranded DNA deamination. AID 493012. 330,000 compounds, 0.28% hits. recombinant A3G, ssDNA deamination FAM/TAMRA fluorescence. inhibition, % at 20 µM;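 active = inhibition of at least 40% at 20 µM, with no more than 30% in the related APOBEC3A deaminase screen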;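 note: plate controls were DMSO wells with A3G for no effect and wells lacking A3G enzyme for full effect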
PfGluPho inh = PfG6PD (Plasmodium falciparum) enzyme inhibition; PfGluPho enzyme, NADPH resazurin-diaphorase fluorescence; inhibition, % at 20 µM; 350,000 compounds, 0.78% hits; AID 504690;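 active = inhibition reaching at least a set limit at 20 µM in the primary screen, cut at about 59% in these data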;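 note: 0% = DMSO wells with substrate and 100% = DMSO wells lacking glucose-6-phosphate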
PfM18AAP inh-1 = PfM18AAP enzyme inhibition; recombinant PfM18AAP, H-Glu-NHMec fluorogenic cleavage; inhibition, % at 7.35 µM; 290,000 compounds, 1.2% hits;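 active = inhibition above the campaign mean inhibition over all tested compounds plus 3 SD, cut at about 28% in these data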;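 note: 0% = plate median of test compound wells and 100% = 2 mM ZnCl2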
APOBEC3A inh = inhibitors of human APOBEC3A DNA deaminase | recombinant A3A, FAM/TAMRA ssDNA deamination fluorescence | inhibition, % at 20 µM | 330,000 compounds, 0.41% hits | AID 493011;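 active = at least 40% inhibition at 20 µM here, with at most 30% in a related deaminase screen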;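 note: plate controls were A3A with DMSO for no effect and wells lacking A3A enzyme for full effect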
Target sequence (P31941 whole entry, looked up): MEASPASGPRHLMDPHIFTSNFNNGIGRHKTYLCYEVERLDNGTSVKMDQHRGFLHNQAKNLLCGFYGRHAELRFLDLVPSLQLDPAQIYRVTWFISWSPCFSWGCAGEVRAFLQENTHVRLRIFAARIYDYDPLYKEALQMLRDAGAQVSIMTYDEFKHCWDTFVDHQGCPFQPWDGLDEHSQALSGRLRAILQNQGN
SUMO HTRF inh = inhibitors of human SUMOylation (UBC9); HTRF SUMOylation assay, SAE1/SAE2 + UBC9, in vitro; 290,000 compounds, 0.36% hits; AID 2006; inhibition, % at 35 µM; P63279; in the data active = inhibition above about 50%, passing the limit was not always enough
Target sequence (P63279 whole entry, looked up): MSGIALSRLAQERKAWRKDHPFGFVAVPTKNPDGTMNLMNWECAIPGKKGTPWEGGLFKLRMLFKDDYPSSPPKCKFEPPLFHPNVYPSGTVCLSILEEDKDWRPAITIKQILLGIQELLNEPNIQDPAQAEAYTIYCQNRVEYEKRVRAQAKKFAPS
PfM18AAP inh-2 = PfM18AAP inhibition, confirmation; shares compounds with PfM18AAP inh-1; recombinant PfM18AAP, H-Glu-NHMec fluorogenic cleavage; inhibition, % at 7.35 µM; 2,400 compounds, 28% hits; AID 2170;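 active = mean inhibition over replicate wells above the hit cutoff set for the earlier primary screen, cut at about 29% in these data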;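 note: 0% = median of test compound wells and 100% = 2 mM ZnCl2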
CTSL1 counter = Cathepsin L (human) inhibition, confirmation; inhibition, % at 5.96 µM; AID 2178; shares compounds with PfM18AAP inh-1; 2,400 tested, under 10 active; purified cathepsin L1, Z-Leu-Arg-MCA fluorescence;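 active = average inhibition across replicates above the hit cutoff set in the earlier primary screen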;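 note: 0% = median of test compound wells and 100% = Z-Phe-Ala-diazomethylketone 1 µM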
Target sequence (P07711 whole entry, looked up): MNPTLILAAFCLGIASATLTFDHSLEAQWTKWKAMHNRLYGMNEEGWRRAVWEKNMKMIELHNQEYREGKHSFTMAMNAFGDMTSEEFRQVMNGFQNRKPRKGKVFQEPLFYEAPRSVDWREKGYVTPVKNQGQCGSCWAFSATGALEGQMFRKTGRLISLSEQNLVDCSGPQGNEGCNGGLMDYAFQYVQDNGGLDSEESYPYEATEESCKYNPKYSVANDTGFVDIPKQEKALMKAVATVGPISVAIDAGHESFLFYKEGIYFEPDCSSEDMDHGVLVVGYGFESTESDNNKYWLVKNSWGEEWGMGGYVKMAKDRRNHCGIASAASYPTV
The depositor's hits bear a star; nt = no result given. This is a sample that favours compounds with a hit; in the whole collection about 2.4% have one here.

SMILES	HKDC1 inhibitor	APOBEC3G inh	PfGluPho inh	PfM18AAP inh-1	APOBEC3A inh	SUMO HTRF inh	PfM18AAP inh-2	CTSL1 counter
Cc1ccc(NC(=O)c2cc(-c3cc(Cl)ccc3O)n[nH]2)cc1C	-5.9	-8.1	-5.6	-3.8	-0.9	38.4	nt	nt
CC1(C)OC(C)(C)/C(=C/Nc2ccc(O)cc2)C1=O	20.2	17.2	27.0	42.8*	9.9	24.6	-50.6	4.3
CNC(=S)n1cnc(N)n1	-1.9	-3.6	-10.3	39.5*	-2.7	3.9	-33.8	0.3
CC(=O)N1CCN(C(=O)CCN(c2ccccc2)S(=O)(=O)c2ccc(C)cc2)CC1	-4.9	-1.4	3.8	nt	1.8	nt	nt	nt
O=C(Cc1ccccc1)NN=C1CCCC1	-9.0	nt	11.7	nt	nt	nt	nt	nt
O=C1c2ccccc2CC1Sc1nnc(-c2ccncc2)o1 (stereo not given)	-4.3	-4.5	-10.8	46.1*	-6.4	5.3	-56.8	-3.8
CCOC(=O)c1c(NC(=O)CSc2ncn[nH]2)sc(C)c1C	0.2	-2.3	6.3	48.3*	-0.4	5.0	-0.2	1.1
Cc1cccc(-n2c(CNC(=O)Cc3ccccc3)n[nH]c2=S)c1	3.6	20.7	38.0	38.1*	-1.4	12.0	2.3	0.9
Cc1cc(NS(=O)(=O)c2ccccc2)cc(Cl)c1O	2.1	0.8	24.0	67.0*	-0.3	-11.7	-55.9	-4.5
O=S(=O)(c1ccc2ccccc2c1)N1C=CC(C(F)(F)F)=NCC1	1.6	-2.2	-4.4	-6.0	0.3	-25.8	nt	nt
CCOC(=O)N1CCN(c2ccc(O)cc2)CC1	-6.5	8.2	42.0	38.8*	0.5	0.2	-9.7	3.6
O=c1cc(-c2ccc(O)cc2)oc2cc(O)c(C3OC(CO)C(O)C(O)C3O)c(O)c12 (stereo not given)	1.3	-1.9	0.3	44.0*	-0.7	25.3	4.5	3.3
CC(C)n1nnnc1SCC(=O)NCc1ccco1	-0.3	-1.0	18.6	5.6	5.1	nt	nt	nt
Nc1ccc2c3c(cccc13)CC2	11.9	-13.0	26.8	26.9	-6.6	31.9	nt	nt
Cc1cccc(-n2c(Cc3ccccc3)n[nH]c2=S)c1	8.1	30.9	38.7	33.8*	4.1	-5.0	-5.0	-13.2
CC(=O)Nc1nonc1NC(=O)CSc1ncn[nH]1	-1.8	-5.4	0.8	47.6*	-3.8	-26.7	39.6*	0.1
Cc1cc(C)c(S(=O)(=O)/N=C2\C=C(NS(=O)(=O)c3ccccc3)C(=O)c3ccccc32)c(C)c1	19.3	3.3	1.4	3.3	5.5	19.4	nt	nt
CC1(C(=O)CSc2ncn[nH]2)CCC(=O)O1 (stereo not given)	nt	-0.3	nt	58.3*	-3.2	-20.7	69.9*	-2.2
NNc1nc2ccccc2c(=O)n1Cc1ccccc1	-0.8	-5.1	50.7	54.2*	-3.3	3.2	38.6*	3.2
O=C1NC[C@@H](c2ccccc2)OC(=O)[C@H](Cc2ccc(F)cc2)C/C=C\C[C@H]1CC(=O)N(CCO)Cc1ccccc1	-4.0	-5.5	-1.5	nt	1.1	nt	nt	nt
CCCc1nnc(NC(=O)CSc2ncn[nH]2)s1	-6.2	-1.5	4.2	39.6*	-0.8	-33.4	44.3*	-9.7
Cc1cc(C)nc(SCC(=O)c2cc3ccccc3oc2=O)n1	-1.2	-1.4	22.3	40.1*	-3.7	11.4	-8.5	2.4
Cc1cccc(NC(=O)CN2C(=O)N/C(=C/c3ccc(-c4cccc(C(=O)O)c4C)o3)C2=O)c1	-5.4	-5.1	-21.3	-4.7	-0.5	17.0	nt	nt
O=[N+]([O-])c1ccc(N/N=C/c2cn(Cc3ccc(F)cc3)c3ccccc23)nc1	0.6	nt	7.3	40.1*	nt	13.4	-35.4	-0.8
CCOc1ccccc1NC(=O)c1ccc2c(c1)C(=O)N(CC(C)C)C2=O	-4.5	-2.7	-7.3	-1.8	-1.3	2.6	nt	nt
SMILES	HKDC1 inhibitor	APOBEC3G inh	PfGluPho inh	PfM18AAP inh-1	APOBEC3A inh	SUMO HTRF inh	PfM18AAP inh-2	CTSL1 counter
COC(=O)C1=C(C(=O)c2ccc(C)cc2)C(c2ccc(OC)c(OC)c2)n2nnnc2N1 (stereo not given)	-3.4	0.0	-3.2	46.6*	-3.0	-1.3	-32.0	1.9
CC(=O)Nc1ccc2oc(-c3ccccc3)nc2c1	-6.6	-4.8	-5.2	-13.2	1.8	34.3	nt	nt
C(=N\Nc1nc(N2CCOCC2)nc(N2CCOCC2)n1)/c1cccnc1	4.5	-0.8	1.4	11.0	-0.7	-13.2	nt	nt
O=[N+]([O-])c1cc(C=Nc2cccc3c(O)cccc23)ccc1Cl	nt	-2.3	nt	39.3*	-1.8	87.0	-29.3	-1.6
COc1ccccc1C(=O)Nc1ccc(-c2nnn(CC(=O)NCc3ccco3)n2)cc1	-3.2	-3.4	3.5	-2.4	5.5	nt	nt	nt
O=C(Nc1ccc(Cl)cc1)Nn1cnnc1	5.4	-6.0	-2.5	67.7*	-3.9	38.7	57.2*	-0.5
Cc1ccc(C(=O)n2cnnc2N)cc1C	6.3	-0.3	17.2	43.8*	-1.7	11.3	56.6*	-1.4
CCN(CC(=O)NCc1ccccn1)S(=O)(=O)c1cc(Cl)ccc1Cl	-8.7	-7.8	-10.8	nt	-1.3	nt	nt	nt
C=COC(=O)CSc1nc(-c2cccs2)ccc1C#N	-5.7	-2.7	-11.2	12.3	1.1	25.8	nt	nt
CCn1c(-c2ccccc2Cl)nn(CC(=O)Nc2ccc(OC)cc2)c1=S	-10.1	-5.8	-7.9	1.5	-3.8	17.6	nt	nt
COc1cc(CNc2ccc(CNc3ncn[nH]3)cc2)ccc1OCc1ccccc1	-2.5	-4.2	25.3	46.6*	-1.4	-15.4	-4.9	4.4
O=C(CSc1ccc(Cl)cc1)Nc1cc(-c2nc3ncccc3o2)ccc1Cl	nt	-4.1	nt	3.3	1.0	14.3	nt	nt
O=C(O)c1ccccc1NCc1ccco1	2.0	-4.4	-4.5	3.0	-2.1	12.8	nt	nt
O=C(NCc1ccc(Cl)cc1)C(=O)NCC1OCCN1S(=O)(=O)c1cc(F)ccc1F (stereo not given)	10.4	-6.4	15.1	1.6	-4.2	-11.1	nt	nt
O=C(O)c1cc(NS(=O)(=O)c2ccc(NCc3ccccc3)c([N+](=O)[O-])c2)cc(C(=O)O)c1	-2.4	-0.6	-9.0	-6.3	8.1	11.2	nt	nt
COC(=O)C1=C(C(=O)OC)[C@@H]2Nc3ccccc3[C@@]23C[C@@H](C(=O)OC)N(C(=O)c2cc(C)oc2C)C3=N1	3.8	-3.2	-1.3	nt	-1.3	nt	nt	nt
Cc1ccc(NC(=O)NNc2cccc(Cl)n2)cc1	-0.9	nt	22.6	52.6*	nt	-1.7	24.5	-4.7
CC1CC(C)CN(C(=O)CCS(=O)(=O)c2ccc3c(c2)NC(=O)CS3)C1 (stereo not given)	-2.4	0.5	5.6	0.0	0.4	9.4	nt	nt
CC(=O)Nc1ccc(N(C(=O)CNC(=O)c2ccco2)C(C(=O)NCC2CCCO2)c2ccccc2)cc1 (stereo not given)	-7.2	-7.8	3.2	3.9	-2.3	16.6	nt	nt
CCOc1cc(C(=O)Nn2cnnc2)cc(OCC)c1OCC	-2.5	-8.4	-4.1	34.8*	1.2	2.3	24.0	0.9
